# Shown are actives, neighbours in structure and some others; about 1.4% of the full set was active somewhere.
# Fh CTSL1 inh = counter-screen for PFM18AAP inhibitors: inhibitors of F. hepatica cathepsin L1; recombinant F. hepatica cathepsin L1, Z-Leu-Arg-MCA fluorescence; inhibition, % at 5.96 µM; actives 0.49% (n = 300,000);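 active = inhibition above the mean of all tested compounds plus 3 SD, set per screening campaign, cut at about 17% in these data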;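 also: 0% = plate median of test compound wells and 100% = 1 µM Z-Phe-Ala-diazomethylketone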
# Diaph inh CS = diaphorase inhibition or chemical oxidation counter-screen; diaphorase resazurin-to-resorufin fluorescence, NADH, 16 min; bacterial (C. kluyveri) enzyme, not human; inhibition, % at 20 µM; AID 1217; actives 0.69% (n = 190,000);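 active = primary screen inhibition at 20 µM above a set limit, cut at about 50% in these data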;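 also: plate controls were DMSO with full reaction for no effect and wells lacking NADH for full effect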
#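 Test system: diaphorase enzyme from Clostridium kluyveri; amount: diaphorase at 0.14 U/mL in enzyme working solution; detection: fluorescence of resorufin formed from resazurin, Ex 544/Em 590 nm; times: reaction incubation of 16 min at room temperature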
# ATG4B inhibitor = ATG4B (human) cysteine protease inhibition. Q9Y4P1. ATG4B cleavage of LC3-PLA2, NBD-HPC fluorescence, 1 h. inhibition, % at 8.33 µM. actives 0.51% (n = 340,000). AID 504462; in the data active = inhibition above about 40%
# Diaphorase act = activates diaphorase or chemically reduces, flagging diaphorase assay artifacts; Diaphorase/resazurin coupled assay, resorufin fluorescence, 16 min; stronger effect = higher value; 1 = vehicle wells, 0 = NADH-free wells; activation factor at 20 µM; actives 0.005% (n = 190,000);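 active = diaphorase activity raised at least twofold by the compound at 20 µM; inactive = activation factor below 2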
#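 Test system: Clostridium kluyveri diaphorase, purified enzyme; input: enzyme 0.07 U/mL final; buffer or medium: 50 mM HEPES pH 7.4 with 4.542 mM MgCl2, 0.005% Tween 20; also added: 0.114 mM NADH and 0.1 mM resazurin, final amounts; schedule: 16 min enzyme reaction, ambient temperature; technique: fluorescence of resorufin, 544 nm excitation, 590 nm emission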
# HKDC1 inh = inhibitors of human hexokinase HKDC1. Q2TB90. recombinant HKDC1, G6PDH/diaphorase resazurin coupled fluorescence. inhibition, % at 20 µM. actives 0.16% (n = 340,000). AID 493160;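 active = inhibition above about 35% when tested at 20 µM, limit read from the data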;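 also: plate controls were DMSO wells with enzyme for no effect and DMSO wells lacking enzyme for full effect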
# Target sequence (Q2TB90 whole entry, looked up): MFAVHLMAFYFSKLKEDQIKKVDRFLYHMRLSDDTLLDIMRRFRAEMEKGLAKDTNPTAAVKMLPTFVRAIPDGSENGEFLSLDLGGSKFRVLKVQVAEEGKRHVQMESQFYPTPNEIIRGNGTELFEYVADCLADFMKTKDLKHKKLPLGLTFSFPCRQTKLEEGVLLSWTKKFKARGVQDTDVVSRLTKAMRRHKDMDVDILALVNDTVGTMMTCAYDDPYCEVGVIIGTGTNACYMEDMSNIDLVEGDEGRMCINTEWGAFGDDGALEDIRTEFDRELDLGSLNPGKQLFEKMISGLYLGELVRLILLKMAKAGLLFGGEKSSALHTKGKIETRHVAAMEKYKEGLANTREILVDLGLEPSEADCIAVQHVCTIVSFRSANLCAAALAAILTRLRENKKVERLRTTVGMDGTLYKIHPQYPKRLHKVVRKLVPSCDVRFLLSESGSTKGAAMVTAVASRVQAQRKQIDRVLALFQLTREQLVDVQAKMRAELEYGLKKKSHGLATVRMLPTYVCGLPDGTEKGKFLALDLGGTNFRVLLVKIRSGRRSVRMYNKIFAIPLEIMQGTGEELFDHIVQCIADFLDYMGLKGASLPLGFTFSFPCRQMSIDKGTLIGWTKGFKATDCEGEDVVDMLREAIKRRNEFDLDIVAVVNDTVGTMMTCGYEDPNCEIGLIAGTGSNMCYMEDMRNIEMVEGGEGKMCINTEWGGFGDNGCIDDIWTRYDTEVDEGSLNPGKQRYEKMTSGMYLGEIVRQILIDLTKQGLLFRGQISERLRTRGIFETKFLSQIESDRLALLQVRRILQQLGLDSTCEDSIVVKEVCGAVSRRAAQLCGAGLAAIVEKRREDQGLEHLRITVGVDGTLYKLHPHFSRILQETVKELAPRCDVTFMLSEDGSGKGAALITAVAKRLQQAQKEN
#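 System: Recombinant HKDC1 hexokinase | Amount: HKDC1 at 5 µg/mL | Reagent: Glucose with 1 mM ATP | Doses: Single 20 µM dose | Incubation: Reaction time 90 min, room temperature, protected from light | Signal: Coupled resazurin fluorescence, excitation 525 nm, emission 613 nm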
# ATG4B conf = ATG4B (human) inhibition, single-dose confirmed; shares compounds with ATG4B inhibitor; ATG4B protease fluorescent substrate cleavage assay; inhibition, % at 8.33 µM; actives 92% (n = 320); in the data active = inhibition above about 39%
# PLA2 ctr = counter-screen for ATG4B inhibitors: human phospholipase A2. purified PLA2, NBD-C6-HPC fluorescence, 45 min. actives 66% (n = 1,600). inhibition, % at 8.33 µM. shares compounds with ATG4B inhibitor; in the data active = inhibition above about 50%
# Active calls of the source: *; nt = no result given.
SMILES,Fh CTSL1 inh,Diaph inh CS,ATG4B inhibitor,Diaphorase act,HKDC1 inh,PLA2 ctr,others
CC(C)c1nc2sc3c(=O)[nH]c(=S)[nH]c3c2c2c1CCCC2,-0.1,nt,-11.8,nt,27.2,nt,
COc1ccc2c(c1OC)C(=O)OC2Nc1nc(-c2cccc([N+](=O)[O-])c2)cs1 (stereo not given),2.1,nt,52.0*,nt,1.4,70.8*,
O=C(O)c1ccc(N2C(=O)CC(SC(=Nc3ccccc3)Nc3ccccc3)C2=O)cc1 (stereo not given),2.0,12.1,-7.8,0.9,-5.9,nt,
Cc1ccc(N2CC(O)=C(c3nc4ccccc4c(=O)[nH]3)C2=N)cc1C,4.2,16.7,45.8*,0.8,6.5,38.3,
Cc1ccc2c(c1)c1c(n2C)C(C(N)=O)CCC1 (stereo not given),0.5,16.3,61.6*,0.8,8.7,68.6*,
Cc1nc(N2CCN(C(=O)c3cccs3)CC2)c2c3c(sc2n1)CCCC3,0.3,nt,78.0*,nt,4.7,85.9*,
O=C1CCCC2=C1C(c1ccccn1)Nc1ccc(C(=O)c3ccccc3)cc1N2 (stereo not given),4.3,15.1,-4.8,0.8,-9.9,nt,
C=CCn1c(SCC(=O)c2ccccc2)nnc1-c1cc2ccccc2o1,5.5,24.1,61.5*,0.8,-0.6,61.8*,
O=C1C(Cl)=C(Nc2ccccc2)C(=O)c2ccccc21,5.7,31.2,-1.2,0.7,-38.4,nt,
O=C(CCS(=O)(=O)c1ccccc1)NNC(=O)CSc1ccccc1F,nt,nt,-0.1,nt,-1.1,nt,
O=C1CSC(=S)N1N=Cc1ccc2c(c1)OCO2,nt,nt,-3.2,nt,0.5,nt,
O=C(CSc1ncnc2sc3c(c12)CCCC3)c1ccco1,5.9,25.4,41.0*,0.7,1.4,51.1*,
OCCNc1nc(SCc2ccccc2)nc2sc3c(c12)CCC3,nt,17.9,69.1*,0.8,5.9,90.3*,
Cc1cccc(/N=C/c2c(O)ccc3oc4c(c23)CCCC4)n1,0.8,11.7,11.2,0.9,3.4,nt,
CCc1nc(SCC(=O)N2CCN(C(=O)c3ccco3)CC2)c2c3c(sc2n1)CCCC3,2.1,38.4,43.7*,0.6,2.9,64.2*,
CCn1c(COc2ccc(Cl)cc2)nnc1SC1CCc2ccccc2C1=O (stereo not given),0.7,34.1,87.5*,0.7,11.6,83.7*,
COc1ccc(CC(=O)OCC(=O)NCc2ccc(C)cc2)cc1OC,nt,nt,-10.3,nt,-3.5,nt,
CC(=O)N1CCN(Cc2nc3cc(NC(=O)COc4cccc(C)c4)ccc3n2C)CC1,3.1,nt,0.4,nt,-1.9,nt,
Cc1cccc(NC(=O)COC(=O)c2n[nH]c3ccccc23)c1C,nt,nt,45.4*,nt,-5.8,51.8*,
COCCn1c(C)cc(C2=NNC(=Nc3ccccc3)SC2)c1C,-0.9,11.7,5.8,0.9,-31.9,nt,
O=C(c1ccc(Cl)cc1)N1CCN(S(=O)(=O)/C=C/c2ccccc2)CC1,nt,nt,2.1,nt,3.6,nt,
CCNC(=S)N1CCN(c2nc(CC)nc3sc4c(c23)CCCC4)CC1,0.0,nt,72.6*,nt,1.5,83.0*,
Cn1c(N)c(C(=O)COc2ccc(Cl)cc2Cl)c(=O)n(C)c1=O,6.8,5.8,3.0,0.9,-1.3,nt,
c1nc(SSc2ncnc3nc[nH]c23)c2[nH]cnc2n1,nt,nt,6.8,nt,-2.0,nt,
COCCOc1ccc(C(F)(F)F)cc1NC(=O)CN1C(=O)NC2(CCc3ccccc32)C1=O (stereo not given),-0.4,nt,98.5*,nt,3.1,4.3,
SMILES,Fh CTSL1 inh,Diaph inh CS,ATG4B inhibitor,Diaphorase act,HKDC1 inh,PLA2 ctr,others
O=[N+]([O-])c1cc2oc3c(c2c(C=NCc2ccccc2)c1O)CCCC3,5.0,29.2,75.8*,0.7,7.0,23.5,ATG4B conf=48.1*
Oc1ccccc1-c1cc(-c2ccccc2Cl)[nH]n1,-1.3,27.0,56.4*,0.7,5.1,68.0*,
Cc1ccc(C(=O)Nc2ncc(Cc3ccc(F)cc3)s2)o1,0.1,21.2,57.1*,0.8,2.2,64.2*,
C=CCn1c(SCC(=O)Nc2ccc3c(c2)CCC3)nnc1-c1cccs1,-3.1,12.8,67.3*,0.9,-0.1,51.7*,
Fc1ccc(NCc2ccccc2F)cc1Cl,-1.6,19.9,41.5*,0.8,-0.3,28.8,ATG4B conf=68.5*
COc1ccc(C2CC(=O)Oc3cc(C)c(Cl)c(C)c32)cc1 (stereo not given),nt,nt,5.7,nt,0.1,nt,
CC(C)C(Sc1nc(-c2ccccc2)cc(-c2ccccc2)c1C#N)C(=O)O (stereo not given),0.5,12.1,46.2*,0.9,2.1,38.8,ATG4B conf=60.6*
Oc1ccc(Cl)c2cccnc12,nt,nt,7.5,nt,-5.2,nt,
CC(C)NC[C@H](O)COc1cccc2ccccc12,1.0,nt,-2.0,nt,0.9,nt,
O=C(CC(c1ccc(F)cc1)c1ccco1)Nc1nccs1 (stereo not given),-0.3,17.9,-4.6,0.8,2.4,nt,
CCOC(=O)c1c(S(=O)(=O)NCC(=O)Nc2ccc(OC)cc2)c(C)n(C)c1C,-7.3,nt,-6.0,nt,-5.6,nt,
NNC(=O)c1cc2ccccc2cc1O,-2.6,8.7,-3.8,0.9,-9.4,nt,
CC[C@]12c3[nH]c4ccc(OC)cc4c3CCN1C(=O)C(CC(=O)NCCCn1ccnc1)C[C@@H]2C(=O)N1CCN(C(=O)c2ccco2)CC1 (stereo not given in full),nt,nt,nt,nt,-5.1,nt,
COc1cccc(CN(C)C(=O)c2cc(-c3cccs3)nc3ccccc23)c1,2.5,nt,-8.4,nt,2.5,nt,
S=c1[nH]nc(-c2cc(-c3ccco3)[nH]n2)n1-c1ccccc1Cl,-0.1,70.7*,49.9*,0.3,10.1,-7.3,
CC(C)[C@H](NC(=O)c1ccc(Cl)cc1Cl)C(=O)NNC(=O)c1ccco1,nt,nt,5.8,nt,0.2,nt,
Cc1ccc(-n2c(O)c(C=Nc3ccccc3-c3n[nH]c(=S)[nH]c3=O)c3ccccc3c2=O)c(C)c1,1.9,72.2*,43.0*,0.3,-0.1,47.6,ATG4B conf=65.5*
Cc1ccc(O)c(-c2cc(-c3ccccc3[N+](=O)[O-])[nH]n2)c1,-4.7,22.7,73.3*,0.8,-4.7,66.5*,
CCCCN(C)CCNC(=O)C1CCN(S(=O)(=O)c2cccc3nsnc23)CC1,6.8,nt,2.5,nt,-2.8,nt,
Cc1ccc(OCc2ccc(C(=O)Nc3c(C)nn(Cc4c(F)c(F)c(F)c(F)c4F)c3C)o2)c([N+](=O)[O-])c1,-0.4,23.9,66.8*,0.8,7.3,75.9*,

# Bioassay records (PubChem BioAssay)
